Assay type in all cases: cell-based
Series [1] can be described thus: Cytotoxicity against human K562/ADR cells assessed as cell viability after 48 hrs by MTT assay. In short, it runs like this:
(§1)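 Cells grown in RPMI 1640 with 10% FBS at 37 °C, 5% CO2; K562/ADR kept off ADR for 2 weeks before use. Cells seeded at 4 × 10^3 per well, exposed to 0.1–100 μM for 48 h. MTT added for 4 h, then SDS–isobutanol–HCl solubilisation overnight, absorbance read at 570 nm. IC50 from three experiments.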
Background: Tetrazolium assays rely on reduction of a dye to a coloured formazan, in cell work by metabolically active cells.

Series [2] is described as follows: Inhibition of NFkappaB signaling in human K562/ADR cells assessed as inhibition of TNFalpha-induced MDR1 expression at 0.3 uM after 24 hrs by Western blot analysis. In short, it runs like this: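 K562/ADR cells incubated 24 h with 0.3 μM plus 5 nM TNF-α. Lysates blotted for MDR1 (1:100) with β-actin (1:500) as loading control, detected by ECL. Densities normalised to β-actin; three experiments.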
A general note: Immunoblotting shows a protein as a band on a membrane.

A short description of series [3]: Inhibition of NFkappaB signaling in human K562/ADR cells assessed as inhibition of TNFalpha-induced MDR1 promoter activity at 0.1 to 0.3 uM after 24 hrs by luciferase reporter gene assay. In short, it runs like this:
(§2)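 Cells plated overnight, then transiently co-transfected with hMDR1-Luc or NF-κB-Luc plus pRL-SV Renilla plasmid by lipofection. Exposed to compound and TNF-α for 24 h. Firefly luciferase normalised to Renilla in a dual-luciferase readout.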
Background: A reporter such as luciferase makes a cellular process visible.

Series [4] in a line: Inhibition of NFkappaB signaling-mediated MDR1 activity in human K562/ADR cells assessed as increase in intracellular accumulation of adriamycin at 0.3 uM incubated for 24 hrs followed by adriamycin addition measured after 1 hr by flow cytometric analysis (reference value: 46.3%). In short, it runs like this:
(§3)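 K562/ADR cells, 4 × 10^6 per well, pretreated with 0.3 μM for 24 h at 37 °C; K562 and untreated K562/ADR run alongside. All incubated with 25 μM ADR for 1 h at 37 °C and washed three times with ice-cold PBS. ADR autofluorescence read by flow cytometry (ex 488 nm, em 575 nm) as mean intensity; three experiments.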

Series [5] in a line: Inhibition of NFkappaB signaling in human K562/ADR cells assessed as inhibition of TNFalpha-induced NFkappaB promoter activity at 0.1 to 0.3 uM after 24 hrs by luciferase reporter gene assay. In short, it runs like this: as §2
Series [6] is described as follows: Inhibition of NFkappaB signaling-mediated MDR1 activity in human K562/ADR cells assessed as increase in intracellular accumulation of adriamycin at 0.3 uM incubated for 24 hrs followed by adriamycin addition measured after 1 hr by flow cytometric analysis relative to K562 cells. In short, it runs like this:
as §3

Series [7] in a line: Inhibition of NFkappaB signaling in human K562/ADR cells assessed as downregulation of MDR1 expression at 0.3 uM measured after 24 to 48 hrs by Western blot analysis. In short, it runs like this: (§4)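 K562/ADR cells treated with 0.3 μM for 0–48 h, or with various concentrations for 24 h, at 37 °C. Total protein extracted and 60 μg run on 10% SDS-PAGE, then PVDF. Blots probed with MDR1 antibody (1:100) and β-actin (1:500), detected by ECL. Band density normalised to β-actin; triplicate.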

A short description of series [8]: Inhibition of NFkappaB signaling-mediated MDR1 activity in human K562/ADR cells assessed as potentiation of adriamycin-induced cytotoxicity after 48 hrs by MTT assay.
The nature of series [9]: Inhibition of NFkappaB signaling in human K562/ADR cells assessed as downregulation of MDR1 expression at 0.3 uM measured for 24 hrs by Western blot analysis. In short, it runs like this:
as §4

A short description of series [10]: Inhibition of NFkappaB signaling in human K562/ADR cells assessed as downregulation of MDR1 mRNA expression at 0.3 uM measured for 24 hrs by qRT-PCR analysis. In short, it runs like this:
(§5)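 K562/ADR cells exposed to 0.3 μM for 0–48 h, or to various concentrations for 24 h. RNA isolated with TRIzol, then qRT-PCR: 95 °C 30 s, then 40 cycles of 95 °C 5 s and 60 °C 20 s. MDR1 quantified by ΔΔCT against β-actin; triplicate.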

Series [11] has as its system K562. Nature of the series: Cytotoxicity against human K562 cells assessed as cell viability after 48 hrs by MTT assay. In short, it runs like this:
as §1

Series [12] addresses T1, NF-kappa-B inhibitor alpha (Homo sapiens) (UniProt P25963).
T1 sequence (whole entry): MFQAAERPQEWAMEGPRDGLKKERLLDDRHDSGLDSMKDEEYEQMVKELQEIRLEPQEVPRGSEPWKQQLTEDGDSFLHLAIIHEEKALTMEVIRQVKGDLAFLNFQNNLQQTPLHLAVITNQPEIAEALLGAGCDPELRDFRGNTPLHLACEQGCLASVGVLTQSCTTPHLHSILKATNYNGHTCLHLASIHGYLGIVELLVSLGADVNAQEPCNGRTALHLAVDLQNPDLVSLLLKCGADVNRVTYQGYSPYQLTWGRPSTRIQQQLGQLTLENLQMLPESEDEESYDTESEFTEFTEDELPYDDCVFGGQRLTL
The experiment in a line: Inhibition of TNFalpha-induced IkappaB-alpha phosphorylation in human K562/ADR cells assessed as decrease in NKkappaB activity at 0.3 uM measured at 12 to 48 hrs by Western blot analysis. In short, it runs like this:
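K562/ADR cells incubated with 0.3 μM for 0–48 h, then TNF-α for 30 min. Lysates blotted for phospho-IκB-α Ser32/36 (1:1000) and β-actin, detected by ECL. Densities normalised to β-actin; three experiments.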

Series [13] is described as follows: Inhibition of NFkappaB signaling in human K562/ADR cells assessed as downregulation of MDR1 mRNA expression at 0.3 uM measured after 24 to 48 hrs by qRT-PCR analysis. In short, it runs like this: as §5

SMILES strings stand for the structures. Calls of active or inactive are those of the source. No cut-off for these calls is given here.

The IC50 is the concentration that inhibits the measured activity by half. For orientation: IC10 means the concentration at which the effect reaches the 10% level. What is called inhibition is the share of the control response that was lost under treatment. For `C[C@@H]1CC[C@@]2(OC1)O[C@H]1C[C@H]3[C@@H]4CC=C5C[C@@H](O[C@@H]6O[C@H](CO)[C@@H](O[C@@H]7O[C@@H](C)[C@H](O)[C@@H](O)[C@H]7O)[C@H](O)[C@H]6O[C@@H]6O[C@@H](C)[C@H](O)[C@@H](O)[C@H]6O)CC[C@]5(C)[C@H]4CC[C@]3(C)[C@H]1[C@@H]2C` [DIOSCIN], the IC50 is 3.3 µM in [1] (Homo sapiens, K562/Adr) and 4.7 µM in [11] (Homo sapiens, K562, 48 h). Besides, the concentration for an effect of 10% (IC10) in [1] (human, k562/adr) turned out to be 0.3 µM; in [11] (human, k562, 48 h), 0.4 µM. In addition, the inhibition entry in series [2], in series [3], in series [5], in [8] and in [12] was “Active” throughout. The inhibition in series [4] amounted to 78.4%; in series [6] it was 59.8%; in [7], 84.7%; in series [9] it was 91.4%; in [10] it was 93.1%; in [13], 97.8%.

Source of the values: ChEMBL document CHEMBL2375241, “Dioscin restores the activity of the anticancer agent adriamycin in multidrug-resistant human leukemia K562/adriamycin cells by down-regulating MDR1 via a mechanism involving NF-κB signaling inhibition” (J Nat Prod, 2013).
